Most compounds without a hit are left out; they make up all but 4.2% or so of the library.
SUMO Mot1 rescue: blocks SUMOylation pathway, rescuing yeast Mot1-301 growth. hit rate 1% among 320,000. AID 2716. growth rescue, % at 18.8 µM. S. cerevisiae Mot1-301 growth rescue, ATP luminescence, 38.5C; percent above DMSO median, 100 means doubled;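 active means every valid replicate shows activation above 250% relative to neutral control wells; inactive means the rest, any valid replicate at or below 250%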;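 further: OY570 slx delta 5 strain wells were the positive control but not used for scaling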
AI-2 QS mod: Vibrio harveyi AI-2 quorum sensing modulation | Vibrio harveyi JMH597 AI-2 luminescence/OD600 ratio, 9 h; hits give low values; strain lacks LuxN and CqsS sensors; 0 = neutral-control median | activity change, % at 7.5 µM | hit rate 0.4% among 300,000; in the data active means activity change below about -75%, passing the limit was not always enough; inconclusive means no clear call, values can overlap the other calls;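 further: luminescence divided by OD600 gain over 9 h not by final OD600 alone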
hERG rescue: shields human hERG channel from block by proarrhythmic agents | Q12809 | CHO-hERG, FluxOR thallium flux, dofetilide IC70 present | activation (rescue from dofetilide block), less the hit threshold, % at 10 µM | hit rate 0.51% among 310,000 | AID 1511;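 active means activation above the mean of controls blocked by dofetilide plus 5 SD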;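 further: thallium influx through hERG after potassium depolarization seen as dye fluorescence rise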
KCNQ1 act: potentiates or activates the human KCNQ1 potassium channel; P51787; CHO-K1 KCNQ1, thallium flux FluxOR fluorescence; hits give high values; B-score at 10 µM; hit rate 0.35% among 310,000;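 active means fluorescence ratio B-score, a plate-corrected score, at least three library SD, with initial intensity B-score within 5 SD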
Target sequence (P51787 whole entry, looked up): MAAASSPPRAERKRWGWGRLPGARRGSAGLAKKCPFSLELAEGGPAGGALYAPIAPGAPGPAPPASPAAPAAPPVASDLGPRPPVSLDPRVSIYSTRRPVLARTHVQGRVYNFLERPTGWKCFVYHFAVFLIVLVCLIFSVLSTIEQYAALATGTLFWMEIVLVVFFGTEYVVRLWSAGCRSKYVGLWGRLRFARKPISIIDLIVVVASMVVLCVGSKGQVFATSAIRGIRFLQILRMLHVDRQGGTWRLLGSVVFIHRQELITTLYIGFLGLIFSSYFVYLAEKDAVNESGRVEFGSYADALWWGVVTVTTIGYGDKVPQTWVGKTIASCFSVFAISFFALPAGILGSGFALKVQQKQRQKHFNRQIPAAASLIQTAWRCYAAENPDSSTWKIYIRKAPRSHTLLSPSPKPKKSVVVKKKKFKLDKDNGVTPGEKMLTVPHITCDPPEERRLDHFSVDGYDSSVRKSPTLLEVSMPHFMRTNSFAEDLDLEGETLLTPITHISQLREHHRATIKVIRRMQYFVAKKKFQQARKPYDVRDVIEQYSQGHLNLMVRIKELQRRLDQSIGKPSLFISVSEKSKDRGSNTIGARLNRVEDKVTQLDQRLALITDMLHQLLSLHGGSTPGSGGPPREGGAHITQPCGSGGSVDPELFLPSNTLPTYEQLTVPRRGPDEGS
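System: Stable KCNQ1 CHO-K1 line | Incubation: 90 min dye loading and 20 min compound exposure, both at room temperature | Measure: Ratio B score | Medium: Assay buffer for compound exposure, DMSO matched across wells | Compound dosing: Single-concentration screen | Probe or stimulus: K+/Tl+ depolarizing stimulus | Measured by: Kinetic FluxOR fluorescence, 10 s baseline plus 110 s post-stimulus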
Cl transport mod: modulates chloride dependent transport by human KCC2; Q9H2X9; KCC2 cells, thallium flux FluoZin-2 fluorescence; B-score of Tl+ flux slope (higher = more flux/activation; lower = inhibition) at 10 µM; hit rate 2.2% among 190,000; AID 1456;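 active means thallium flux slope and its plate-corrected score both differing from the plate sample mean at a set confidence after two filtering rounds, in either direction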;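 further: slope of fluorescence scaled to starting intensity during 10 to 20 s after thallium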
KCNQ1 inh: blocks the human KCNQ1 potassium channel | CHO-K1 KCNQ1, FluxOR thallium flux fluorescence; hits give high values | B-score at 10 µM | hit rate 1.3% among 310,000;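 active means compounds whose thallium flux B-score, printed positive for inhibition, exceeds three library SD while starting fluorescence stays within three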;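 further: channel opened by potassium depolarization with thallium stimulus after 20 min compound exposure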
Yeast Mot1 SUMO: SUMO pathway inhibitors in yeast Mot1-301 growth. shares compounds with SUMO Mot1 rescue. S. cerevisiae Mot1-301 galactose growth, ATP luminescence, 24 h; -100 = growth of slx-deleted rescue strain. growth activity, percent, % at 42 µM. 2,300 tested, under 10 active;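 active means Signal drops as the depositor expects, and the fitted half-maximal dose is no more than ten times the top valid tested dose; inconclusive means Poor fit, or a flat curve whose signal drops by 30% to 70%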;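 further: more negative values mean stronger growth rescue toward the control strain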
* hit, by the source's call; i = inactive; ? = inconclusive; / = no result shown; + = active, no number.

SMILES | SUMO Mot1 rescue | AI-2 QS mod | hERG rescue | KCNQ1 act | Cl transport mod | KCNQ1 inh | Yeast Mot1 SUMO
O=C(CCCn1cnc([N+](=O)[O-])n1)Nc1cccc2ccccc12 | 408* | 37 | -7 | i | 0.39 | i | -1
CCCCN(C(=O)c1ccc(NC2CC2)c([N+](=O)[O-])c1)c1c(N)n(CC(C)C)c(=O)[nH]c1=O | -3 | / | / | / | / | / | /
CC1(C)NC(=O)N(CCCOc2ccccc2Br)C1=O | + | -6 | -9 | i | / | i | 0
CCOC(=O)c1ccc(NC(=O)NCc2ccc(OC)cc2)cc1 | 6 | -26 | -8 | i | -0.23 | i | /
CN1c2ccccc2-c2nc3ccccc3n2C1c1ccncc1 (stereo not given) | 635* | 18 | -7 | i | / | i | 0
CC(=O)N1N=C(N)SC12CCCC2 | + | 6 | -2 | i | 0.59 | i | 0
O=C(Nc1cc(S(=O)(=O)Nc2ccc(Cl)cc2)ccc1N1CCCCC1)c1ccc(F)cc1Cl | -23 | 25 | -8 | i | 0 | i | /
Cc1ccc(C2(C)NC(=O)N(CC(=O)NCCC3=CCCCC3)C2=O)cc1 (stereo not given) | / | -74 | 2 | i | -1.5 | i | /
COc1ccc(NC(=S)NNC(=O)c2cccs2)cc1 | -8 | 13 | -4 | i | / | i | /
Cc1ccc(S(=O)(=O)N2CCC(=O)N(C(COCc3cccc(Cl)c3)Cc3ccccc3)CC2)cc1 (stereo not given) | -6 | 18 | -9 | i | -3.8 | i | /
CC(=O)Nc1ccc(-c2csc(NC(=O)C3CC(=O)N(c4ccc5c(c4)OCCO5)C3)n2)cc1 (stereo not given) | 508* | 20 | -15 | i | 0.014 | i | -1
CCCCN(C)C(=O)CCC(=O)Nc1ccc2nc(N3CCN(C)CC3)cc(C)c2c1 | 449* | 11 | -7 | i | -0.64 | i | 0
CCN1C(=O)N(C)[C@@H](c2ccccc2)C(C(=O)OC)=C1C | 948* | 14 | -3 | i | -0.57 | i | 1
COc1ccc(N2CCN(S(=O)(=O)Cc3ccccc3)CC2)cc1 | 5 | 17 | -16 | i | 0.027 | i | /
COc1ccccc1N1CCN(C(=O)c2ccc(N3CCCCS3(=O)=O)cc2)CC1 | 607* | 9 | -7 | i | / | i | 1
COCC(C)n1c(-c2ccc3c(c2)NC(=O)CO3)csc1=Nc1ccc(OC(F)F)cc1 (stereo not given) | 532* | 20 | -4 | i | 2.2 | i | 0
CC(C)S(=O)(=O)c1nsc2nc(=O)c(/C=C3\C=Nc4ccccc43)c(N)n12 | 16 | 10 | -22 | i | -0.35 | i | /
N#Cc1ccc(Oc2ccc(S(=O)(=O)N3CCCCC3)cn2)cc1 | 764* | 27 | -8 | i | / | i | 0
CCOC(=O)c1ccc(CNCc2ccccc2)cc1 | 5 | 6 | -8 | i | 1 | i | /
O=C(NCc1cc([N+](=O)[O-])ccc1O)c1cccnc1Sc1ccccc1Cl | 109 | 40 | -5 | i | / | i | /
CC(OC(=O)/C=C/c1ccccc1)C(=O)N1CCc2ccccc21 (stereo not given) | 16 | 16 | -6 | i | / | i | /
CCN(CC(=O)N1CCCCCC1)S(=O)(=O)c1ccc(Cl)cc1 | + | 28 | -7 | i | -1.4 | i | 0
COC(=O)[C@@H](NC(=O)Nc1ccc(S(N)(=O)=O)cc1)C(C)C | 373* | -2 | -6 | i | 1.3 | i | 0
O=C1CN(C(=O)c2ccccc2F)C(c2ccc(F)cc2)c2cc(Br)ccc2N1 (stereo not given) | 102 | 11 | -15 | i | / | i | /
Cc1ccc(NC(=O)c2ccc(S(=O)(=O)NCc3cccnc3)cc2)c(C)c1 | -17 | 13 | -7 | i | / | i | /
Cc1ccc(S(=O)(=O)N2CCN(C(=O)CC(C)n3cncn3)CC2)cc1 (stereo not given) | -25 | 23 | -4 | i | / | i | /
CCS(=O)(=O)c1nc(S(=O)(=O)c2ccc(Cl)cc2)c(N2CCc3ccccc3C2)s1 | 444* | 24 | -10 | i | -3 | i | 0
COc1cccc(NC(=O)CN2CCN(c3ccccc3F)CC2)c1 | 600* | 6 | -3 | i | -0.1 | i | 0

Screens as filed in PubChem.
